Data as given in ChEMBL document CHEMBL3045565, “Microwave synthesis, characterization and bio-efficacy evaluation of novel chalcone based 6-carbethoxy-2-cyclohexen-1-one and 2H-indazol-3-ol derivatives” (Eur J Med Chem, 2013).
Converted amounts (≈) assume the structure as drawn.

System: Xanthomonas oryzae
Test: Antibacterial activity against Xanthomonas oryzae ITCC B-47 assessed as as growth inhibition at 100 ug/disk after 24 hr by disk diffusion method
Type: functional
Conditions: ITCC B-47, 24 h, read-out: DIZ

Row | Compound | zone of inhibition at 100 µg/disc [mm]
1 | COc1cc(C2CC(c3ccccc3)=Cc3n[nH]c(O)c32)cc(OC)c1OC (stereo not drawn) | 0
2 | COc1ccc(C2CC(c3ccc(OC)c(OC)c3)=Cc3n[nH]c(O)c32)cc1 (stereo not drawn) | 0
3 | COc1ccc(C2CC(c3ccc4c(c3)OCO4)=Cc3n[nH]c(O)c32)cc1 (stereo not drawn) | 0

System: Dickeya chrysanthemi
Test: Antibacterial activity against Erwinia chrysanthemi ITCC B-40 assessed as as growth inhibition at 100 ug/disk after 24 hr by disk diffusion method
Type: functional
Conditions: ITCC B-40, 24 h, read-out: DIZ
Outline: (§1)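 Disk diffusion on nutrient agar. Strains kept on NA slants at 37 °C and subcultured in nutrient broth before testing. A log-phase culture was spread on solidified medium, and sterile disks were loaded with compound from DMSO stock. DMSO served as control, with commercial antibiotics for reference. Plates ran 24 h at 37 °C, and inhibition zones (mm) were read in quadruplicate.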

Row | Compound | zone of inhibition at 100 µg/disc [mm]
4 | COc1cc(C2CC(c3ccccc3)=Cc3n[nH]c(O)c32)cc(OC)c1OC (stereo not drawn) | 0
5 | COc1ccc(C2CC(c3ccc(OC)c(OC)c3)=Cc3n[nH]c(O)c32)cc1 (stereo not drawn) | 0
6 | COc1ccc(C2CC(c3ccc4c(c3)OCO4)=Cc3n[nH]c(O)c32)cc1 (stereo not drawn) | 0

System: Rhizoctonia solani
Test: Antifungal activity against Rhizoctonia solani ITCC 5563 by food poisoning method
Type: functional
Conditions: not given
Outline: (§2)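 Poisoned food technique on PDA at several concentrations. A 5 mm mycelial plug from the growing edge of a 2-week-old colony was placed inoculum-side down at the plate centre. Plates incubated at 27 °C until control growth was nearly complete. Colony diameter measured, percent inhibition calculated against control, LC50 derived. Four replicates per treatment.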

Row | Compound | LC50 [µg/mL]
7 | COc1cc(C2CC(c3ccccc3)=Cc3n[nH]c(O)c32)cc(OC)c1OC (stereo not drawn) | 917 (≈ 2420 µM)
8 | COc1ccc(C2CC(c3ccc(OC)c(OC)c3)=Cc3n[nH]c(O)c32)cc1 (stereo not drawn) | 611 (≈ 1610 µM)
9 | COc1ccc(C2CC(c3ccc4c(c3)OCO4)=Cc3n[nH]c(O)c32)cc1 (stereo not drawn) | 643 (≈ 1770 µM)

System: Athelia rolfsii
Test: Antifungal activity against Athelia rolfsii ITCC 6181 by food poisoning method
Type: functional
Conditions: Agroathelia rolfsii
Outline: as §2

Row | Compound | LC50 [µg/mL]
10 | COc1cc(C2CC(c3ccccc3)=Cc3n[nH]c(O)c32)cc(OC)c1OC (stereo not drawn) | 1020 (≈ 2710 µM)
11 | COc1ccc(C2CC(c3ccc(OC)c(OC)c3)=Cc3n[nH]c(O)c32)cc1 (stereo not drawn) | 894 (≈ 2360 µM)
12 | COc1ccc(C2CC(c3ccc4c(c3)OCO4)=Cc3n[nH]c(O)c32)cc1 (stereo not drawn) | 897 (≈ 2480 µM)

System: Radical scavenging activity
Test: Antioxidant activity assessed as DPPH free radical scavenging activity at 400 ug/mL after 20 min by UV-Vis spectrophotometric analysis
Type: functional
Conditions: not given
Outline: (§3)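 DPPH radical scavenging: samples were held at room temperature for 20 min in the dark, and absorbance was read at 517 nm. The control contained DMSO without compound, and methanol was used for baseline correction. Scavenging percentage was calculated from the absorbances.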

Row | Compound | Activity [%]
13 | COc1cc(C2CC(c3ccccc3)=Cc3n[nH]c(O)c32)cc(OC)c1OC (stereo not drawn) | 90.5
14 | COc1ccc(C2CC(c3ccc(OC)c(OC)c3)=Cc3n[nH]c(O)c32)cc1 (stereo not drawn) | 82.6
15 | COc1ccc(C2CC(c3ccc4c(c3)OCO4)=Cc3n[nH]c(O)c32)cc1 (stereo not drawn) | 89.9

System: Radical scavenging activity
Test: Antioxidant activity assessed as DPPH free radical scavenging activity at 500 ug/mL after 20 min by UV-Vis spectrophotometric analysis
Type: functional
Conditions: not given
Outline: as §3

Row | Compound | Activity [%]
16 | COc1cc(C2CC(c3ccccc3)=Cc3n[nH]c(O)c32)cc(OC)c1OC (stereo not drawn) | 90.8
17 | COc1ccc(C2CC(c3ccc(OC)c(OC)c3)=Cc3n[nH]c(O)c32)cc1 (stereo not drawn) | 82.6
18 | COc1ccc(C2CC(c3ccc4c(c3)OCO4)=Cc3n[nH]c(O)c32)cc1 (stereo not drawn) | 90.1

System: Radical scavenging activity
Test: Antioxidant activity assessed as DPPH free radical scavenging activity at 300 ug/mL after 20 min by UV-Vis spectrophotometric analysis
Type: functional
Conditions: not given
Outline: as §3

Row | Compound | Activity [%]
19 | COc1cc(C2CC(c3ccccc3)=Cc3n[nH]c(O)c32)cc(OC)c1OC (stereo not drawn) | 91.2
20 | COc1ccc(C2CC(c3ccc(OC)c(OC)c3)=Cc3n[nH]c(O)c32)cc1 (stereo not drawn) | 75.3
21 | COc1ccc(C2CC(c3ccc4c(c3)OCO4)=Cc3n[nH]c(O)c32)cc1 (stereo not drawn) | 89.8

System: Radical scavenging activity
Test: Antioxidant activity assessed as DPPH free radical scavenging activity at 100 ug/mL after 20 min by UV-Vis spectrophotometric analysis
Type: functional
Conditions: not given
Outline: as §3

Row | Compound | Activity [%]
22 | COc1cc(C2CC(c3ccccc3)=Cc3n[nH]c(O)c32)cc(OC)c1OC (stereo not drawn) | 91.8
23 | COc1ccc(C2CC(c3ccc(OC)c(OC)c3)=Cc3n[nH]c(O)c32)cc1 (stereo not drawn) | 36.5
24 | COc1ccc(C2CC(c3ccc4c(c3)OCO4)=Cc3n[nH]c(O)c32)cc1 (stereo not drawn) | 90.7

System: Radical scavenging activity
Test: Antioxidant activity assessed as DPPH free radical scavenging activity at 200 ug/mL after 20 min by UV-Vis spectrophotometric analysis
Type: functional
Conditions: not given
Outline: as §3

Row | Compound | Activity [%]
25 | COc1cc(C2CC(c3ccccc3)=Cc3n[nH]c(O)c32)cc(OC)c1OC (stereo not drawn) | 92.3
26 | COc1ccc(C2CC(c3ccc(OC)c(OC)c3)=Cc3n[nH]c(O)c32)cc1 (stereo not drawn) | 58.8
27 | COc1ccc(C2CC(c3ccc4c(c3)OCO4)=Cc3n[nH]c(O)c32)cc1 (stereo not drawn) | 91.9

System: Radical scavenging activity
Test: Antioxidant activity assessed as DPPH free radical scavenging activity at 60 ug/mL after 20 min by UV-Vis spectrophotometric analysis
Type: functional
Conditions: not given
Outline: as §3

Row | Compound | Activity [%]
28 | COc1cc(C2CC(c3ccccc3)=Cc3n[nH]c(O)c32)cc(OC)c1OC (stereo not drawn) | 86.4
29 | COc1ccc(C2CC(c3ccc(OC)c(OC)c3)=Cc3n[nH]c(O)c32)cc1 (stereo not drawn) | 26.3
30 | COc1ccc(C2CC(c3ccc4c(c3)OCO4)=Cc3n[nH]c(O)c32)cc1 (stereo not drawn) | 84.2

System: Radical scavenging activity
Test: Antioxidant activity assessed as DPPH free radical scavenging activity at 80 ug/mL after 20 min by UV-Vis spectrophotometric analysis
Type: functional
Conditions: not given
Outline: as §3

Row | Compound | Activity [%]
31 | COc1cc(C2CC(c3ccccc3)=Cc3n[nH]c(O)c32)cc(OC)c1OC (stereo not drawn) | 90.7
32 | COc1ccc(C2CC(c3ccc(OC)c(OC)c3)=Cc3n[nH]c(O)c32)cc1 (stereo not drawn) | 31.1
33 | COc1ccc(C2CC(c3ccc4c(c3)OCO4)=Cc3n[nH]c(O)c32)cc1 (stereo not drawn) | 89.5

System: Radical scavenging activity
Test: Antioxidant activity assessed as DPPH free radical scavenging activity at 40 ug/mL after 20 min by UV-Vis spectrophotometric analysis
Type: functional
Conditions: not given
Outline: as §3

Row | Compound | Activity [%]
34 | COc1cc(C2CC(c3ccccc3)=Cc3n[nH]c(O)c32)cc(OC)c1OC (stereo not drawn) | 67.1
35 | COc1ccc(C2CC(c3ccc(OC)c(OC)c3)=Cc3n[nH]c(O)c32)cc1 (stereo not drawn) | 12.8
36 | COc1ccc(C2CC(c3ccc4c(c3)OCO4)=Cc3n[nH]c(O)c32)cc1 (stereo not drawn) | 56.1

System: Radical scavenging activity
Test: Antioxidant activity assessed as DPPH free radical scavenging activity at 20 ug/mL after 20 min by UV-Vis spectrophotometric analysis
Type: functional
Conditions: not given
Outline: as §3

Row | Compound | Activity [%]
37 | COc1cc(C2CC(c3ccccc3)=Cc3n[nH]c(O)c32)cc(OC)c1OC (stereo not drawn) | 31.5
38 | COc1ccc(C2CC(c3ccc(OC)c(OC)c3)=Cc3n[nH]c(O)c32)cc1 (stereo not drawn) | 5.3
39 | COc1ccc(C2CC(c3ccc4c(c3)OCO4)=Cc3n[nH]c(O)c32)cc1 (stereo not drawn) | 30.4

System: Radical scavenging activity
Test: Antioxidant activity assessed as DPPH free radical scavenging activity at 10 ug/mL after 20 min by UV-Vis spectrophotometric analysis
Type: functional
Conditions: not given
Outline: as §3

Row | Compound | Activity [%]
40 | COc1cc(C2CC(c3ccccc3)=Cc3n[nH]c(O)c32)cc(OC)c1OC (stereo not drawn) | 18.1
41 | COc1ccc(C2CC(c3ccc(OC)c(OC)c3)=Cc3n[nH]c(O)c32)cc1 (stereo not drawn) | 3.5
42 | COc1ccc(C2CC(c3ccc4c(c3)OCO4)=Cc3n[nH]c(O)c32)cc1 (stereo not drawn) | 19

System: Radical scavenging activity
Test: Antioxidant activity assessed as DPPH free radical scavenging activity after 20 min by UV-Vis spectrophotometric analysis
Type: functional
Design: concentration or dose not given beside the values
Conditions: not given
Outline: as §3

Row | Compound | Activity [%] | IC50 [µg/mL]
43 | COc1cc(C2CC(c3ccccc3)=Cc3n[nH]c(O)c32)cc(OC)c1OC (stereo not drawn) | 67.1 | 22.28 (≈ 58.9 µM)
44 | COc1ccc(C2CC(c3ccc(OC)c(OC)c3)=Cc3n[nH]c(O)c32)cc1 (stereo not drawn) | 12.8 | 146.68 (≈ 388 µM)
45 | COc1ccc(C2CC(c3ccc4c(c3)OCO4)=Cc3n[nH]c(O)c32)cc1 (stereo not drawn) | 56.1 | 25.2 (≈ 69.5 µM)

System: Pseudomonas aeruginosa
Test: Antibacterial activity against Pseudomonas aeruginosa MTCC 2581 assessed as growth inhibition at 100 ug/disk after 24 hr by disk diffusion method
Type: functional
Conditions: MTCC 2581, 24 h, read-out: DIZ
Outline: as §1

Row | Compound | zone of inhibition at 100 µg/disc [mm]
46 | COc1cc(C2CC(c3ccccc3)=Cc3n[nH]c(O)c32)cc(OC)c1OC (stereo not drawn) | 0
47 | COc1ccc(C2CC(c3ccc(OC)c(OC)c3)=Cc3n[nH]c(O)c32)cc1 (stereo not drawn) | 0
48 | COc1ccc(C2CC(c3ccc4c(c3)OCO4)=Cc3n[nH]c(O)c32)cc1 (stereo not drawn) | 0

System: Staphylococcus aureus
Test: Antibacterial activity against Staphylococcus aureus MTCC 3160 assessed as growth inhibition at 100 ug/disk after 24 hr by disk diffusion method
Type: functional
Conditions: MTCC 3160, 24 h, read-out: DIZ
Outline: as §1

Row | Compound | zone of inhibition at 100 µg/disc [mm]
49 | COc1cc(C2CC(c3ccccc3)=Cc3n[nH]c(O)c32)cc(OC)c1OC (stereo not drawn) | 0
50 | COc1ccc(C2CC(c3ccc(OC)c(OC)c3)=Cc3n[nH]c(O)c32)cc1 (stereo not drawn) | 0
51 | COc1ccc(C2CC(c3ccc4c(c3)OCO4)=Cc3n[nH]c(O)c32)cc1 (stereo not drawn) | 0

System: Klebsiella pneumoniae
Test: Antibacterial activity against Klebsiella pneumoniae MTCC 7028 assessed as growth inhibition at 100 ug/disk after 24 hr by disk diffusion method
Type: functional
Conditions: MTCC 7028, 24 h, read-out: DIZ
Outline: as §1

Row | Compound | zone of inhibition at 100 µg/disc [mm]
52 | COc1cc(C2CC(c3ccccc3)=Cc3n[nH]c(O)c32)cc(OC)c1OC (stereo not drawn) | 0
53 | COc1ccc(C2CC(c3ccc(OC)c(OC)c3)=Cc3n[nH]c(O)c32)cc1 (stereo not drawn) | 0
54 | COc1ccc(C2CC(c3ccc4c(c3)OCO4)=Cc3n[nH]c(O)c32)cc1 (stereo not drawn) | 0

System: Bacillus pumilus
Test: Antibacterial activity against Bacillus pumilus MTCC 2466 assessed as growth inhibition at 100 ug/disk after 24 hr by disk diffusion method
Type: functional
Conditions: MTCC 2466, 24 h, read-out: DIZ
Outline: as §1

Row | Compound | zone of inhibition at 100 µg/disc [mm]
55 | COc1cc(C2CC(c3ccccc3)=Cc3n[nH]c(O)c32)cc(OC)c1OC (stereo not drawn) | 0
56 | COc1ccc(C2CC(c3ccc(OC)c(OC)c3)=Cc3n[nH]c(O)c32)cc1 (stereo not drawn) | 0
57 | COc1ccc(C2CC(c3ccc4c(c3)OCO4)=Cc3n[nH]c(O)c32)cc1 (stereo not drawn) | 0

System: Bacillus thuringiensis
Test: Antibacterial activity against Bacillus thuringiensis MTCC 6941 assessed as growth inhibition at 100 ug/disk after 24 hr by disk diffusion method
Type: functional
Conditions: MTCC 6941, 24 h, read-out: DIZ
Outline: as §1

Row | Compound | zone of inhibition at 100 µg/disc [mm]
58 | COc1cc(C2CC(c3ccccc3)=Cc3n[nH]c(O)c32)cc(OC)c1OC (stereo not drawn) | 0
59 | COc1ccc(C2CC(c3ccc(OC)c(OC)c3)=Cc3n[nH]c(O)c32)cc1 (stereo not drawn) | 0
60 | COc1ccc(C2CC(c3ccc4c(c3)OCO4)=Cc3n[nH]c(O)c32)cc1 (stereo not drawn) | 0
